Results from ChEMBL document CHEMBL4725242, “Discovery of GS-9688 (Selgantolimod) as a Potent and Selective Oral Toll-Like Receptor 8 Agonist for the Treatment of Chronic Hepatitis B” (J Med Chem, 2020).
The source made the active and inactive calls.

Legend:
[1] = Drug metabolism in human hepatocytes assessed as oxidation of lipophilic chain; format: ADME, cell-based, Hepatocyte
[2] = Half life in Sprague-Dawley rat at 1 mg/kg, iv administered as 30 mins infusion by HPLC-MS analysis; format: ADME, organism-based; details: in vivo
In short: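 30-min intravenous infusion: Sprague Dawley rats 1 mg/kg, beagle dogs 0.25 mg/kg, cynomolgus monkeys 0.1 mg/kg; n = 3 per species, reported as mean ± SD.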

[3] = Oral bioavailability in Beagle dog at 0.5 mg/kg administered via gavage by HPLC-MS analysis; format: ADME, organism-based, Canis lupus familiaris; details: in vivo
In short: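 Oral dosing in 2% ethanol/40% PEG 300/58% 0.01N HCl: Sprague Dawley rats 5 mg/kg, beagle dogs 0.5 mg/kg, cynomolgus monkeys 3 mg/kg.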

[4] = target: Toll-like receptor 2 (Homo sapiens) (UniProt O60603); experiment: Agonist activity at human TLR2 expressed in HEK293 cells assessed as increase in NF-kappaB activation up to 10 uM incubated for 24 hrs by quanti-blue SEAP reporter gene assay; format: cell-based; details: dose microM <=10, time 24.0 hrs
Chain of Toll-like receptor 2 (Homo sapiens) (O60603 whole entry): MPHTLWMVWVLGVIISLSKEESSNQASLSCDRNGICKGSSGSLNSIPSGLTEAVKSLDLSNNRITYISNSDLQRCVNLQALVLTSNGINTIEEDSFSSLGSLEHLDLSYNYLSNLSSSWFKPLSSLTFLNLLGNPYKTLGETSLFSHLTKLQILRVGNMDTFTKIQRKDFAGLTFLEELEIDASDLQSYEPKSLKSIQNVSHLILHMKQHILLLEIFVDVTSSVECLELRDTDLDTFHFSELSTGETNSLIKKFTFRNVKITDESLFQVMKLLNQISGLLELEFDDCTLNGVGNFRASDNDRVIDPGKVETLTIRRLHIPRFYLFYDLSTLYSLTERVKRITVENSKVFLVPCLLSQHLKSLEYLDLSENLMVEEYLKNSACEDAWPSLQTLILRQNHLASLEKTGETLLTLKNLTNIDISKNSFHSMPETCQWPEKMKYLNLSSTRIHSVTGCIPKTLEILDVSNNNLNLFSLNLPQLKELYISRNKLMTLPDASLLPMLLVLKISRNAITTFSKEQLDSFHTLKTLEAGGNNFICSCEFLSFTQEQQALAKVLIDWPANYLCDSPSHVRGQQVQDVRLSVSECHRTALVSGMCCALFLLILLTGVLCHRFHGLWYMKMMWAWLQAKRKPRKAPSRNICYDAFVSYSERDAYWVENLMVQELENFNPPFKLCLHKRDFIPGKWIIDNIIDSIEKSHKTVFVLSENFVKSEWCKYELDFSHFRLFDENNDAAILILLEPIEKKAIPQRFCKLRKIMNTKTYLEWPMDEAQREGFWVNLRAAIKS
In short: (§1)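 HEK293 cells stably expressing individual human TLRs or other innate immune receptors, used as reporter gene assays. Minimum effective concentration defined as the level giving a 3-fold rise over background.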

[5] = target: Toll-like receptor 3 (Homo sapiens) (UniProt O15455); experiment: Agonist activity at human TLR3 expressed in HEK293 cells assessed as increase in NF-kappaB activation up to 10 uM incubated for 18 hrs by quanti-blue SEAP reporter gene assay; format: cell-based; details: dose microM <=10, time […]; in short: as §1
Chain of Toll-like receptor 3 (Homo sapiens) (O15455 whole entry): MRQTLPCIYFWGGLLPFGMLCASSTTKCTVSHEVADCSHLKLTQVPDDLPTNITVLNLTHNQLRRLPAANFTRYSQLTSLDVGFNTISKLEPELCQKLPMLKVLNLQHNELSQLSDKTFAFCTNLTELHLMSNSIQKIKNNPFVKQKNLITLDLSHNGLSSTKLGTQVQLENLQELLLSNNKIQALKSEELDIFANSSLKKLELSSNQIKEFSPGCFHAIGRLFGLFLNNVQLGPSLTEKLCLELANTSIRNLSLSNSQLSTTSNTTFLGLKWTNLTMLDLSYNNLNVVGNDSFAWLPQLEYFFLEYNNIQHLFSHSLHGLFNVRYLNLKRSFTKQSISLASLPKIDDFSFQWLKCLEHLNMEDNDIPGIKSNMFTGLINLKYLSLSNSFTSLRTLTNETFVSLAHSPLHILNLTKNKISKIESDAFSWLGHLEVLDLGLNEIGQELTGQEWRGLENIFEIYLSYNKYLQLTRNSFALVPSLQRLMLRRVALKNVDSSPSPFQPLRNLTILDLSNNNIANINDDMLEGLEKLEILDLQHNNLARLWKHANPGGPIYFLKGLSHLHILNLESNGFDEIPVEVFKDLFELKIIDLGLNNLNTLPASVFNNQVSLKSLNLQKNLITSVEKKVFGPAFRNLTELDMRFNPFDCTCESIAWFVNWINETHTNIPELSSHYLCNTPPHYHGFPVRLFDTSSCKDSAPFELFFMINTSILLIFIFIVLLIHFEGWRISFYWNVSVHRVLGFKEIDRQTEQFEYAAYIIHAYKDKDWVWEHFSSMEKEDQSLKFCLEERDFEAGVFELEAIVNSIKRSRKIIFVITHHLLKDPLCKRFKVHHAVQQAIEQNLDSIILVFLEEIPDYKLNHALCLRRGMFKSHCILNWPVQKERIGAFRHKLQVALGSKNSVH

CCCC[C@](C)(CO)Nc1nc(N)nc2cc(F)cnc12 [SELGANTOLIMOD]
Drug metabolism [1]: Metabolite_Detected
half-life [2]: 1.45 h
bioavailability [3]: 0.8%
Activity [4]: inactive
Activity [5]: inactive
